Assay results of several laboratories.
Lines come from different studies, so protocols differ.
Target: TGF-beta receptor type-2 (TGFBR2, Homo sapiens, UniProt P37173)

With `C[C@@H](c1cccc(C#N)c1)n1cc(Cl)cc(C(N)=O)c1=N` the remaining binding was 100% (cell-free assay, competition with immobilised ligand; 1 µM).
With `Cc1sc(C(=O)NC2COC2)cc1-n1cc(NC(=O)Nc2c(F)cccc2Cl)cn1` the remaining activity was 86.8% (enzyme activity, inhibitor; 10 µM).
The remaining signal of `Nc1ncnc2occ(-c3ccc(NC(=O)Nc4cc(C(F)(F)F)ccc4F)cc3)c12` is reported as 99% (cell-free assay; 20 µM).
For `O=C1Nc2ccc(Cl)cc2C1=Cc1cc(Cl)c(O)c(Cl)c1`, the remaining signal was 94.9% (cell-free assay; 0.5 µM).
With `CNCc1ccccc1-c1csc([C@@H](C)Nc2nc(C)nc3cc(OC)c(OC)cc23)c1` the remaining binding was 91% (cell-free assay, competition with immobilised ligand; 1 µM).
`N#CCCc1ccc2c(c1)-c1[nH]c3ccc([N+](=O)[O-])cc3c1CC(=O)N2` gave a remaining signal of 10.1% (cell-free assay; 0.5 µM).
For `CCC(=O)N[C@@H]1CC[C@H](C(=O)N(C)c2ccc(-c3nc4ccccc4o3)cc2)C1`, the remaining binding was 100% (cell-free assay, competition with immobilised ligand; 1 µM).
For `CC(C)(C)c1nc2c(s1)c1nc(N)ncc1c1ccc(NS(=O)(=O)c3c(F)cccc3F)c(F)c12`, the remaining activity was 81% (enzyme activity, inhibitor, radiometric; 1 µM).
For `COc1cc2c(N3CCN(C(=O)Nc4ccc(OC(C)C)cc4)CC3)ncnc2cc1OCCCN1CCCCC1`, the remaining signal was 102% (cell-free assay; 0.5 µM).
`Cc1nc(N2CC[C@@H](O)C2)ncc1-c1cc(C(F)(F)F)cc2[nH]ncc12` gave a remaining binding of 99% (cell-free assay, competition with immobilised ligand; 1 µM).
`Cc1ccc(Nc2nccc(N(C)c3ccc4c(C)n(C)nc4c3)n2)cc1S(N)(=O)=O` gave a remaining signal of 100% (cell-free assay; 0.5 µM).
For `Cc1ccc(C(=O)Nc2ccc(CN3CCN(C)CC3)c(C(F)(F)F)c2)cc1C#Cc1cnc2cccnn12`, the remaining signal was 76% (cell-free assay; 23.5 nM).
